From PubChem
Only some compounds are listed: those with a hit (about 1.6% of all), similar ones and a draw of the others.
SR-BI DiI inh = blocks mouse SR-BI lipid uptake from DiI-HDL | Q61009 | ldlA[mSR-BI] CHO cells, DiI-HDL uptake fluorescence, 3 h | inhibition, % at 12.5 µM | actives 0.96% (n = 320,000) | AID 488896;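 active means mean replicate inhibition of at least 70% and a set share of replicates each scoring 70 or more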;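 further: 0% = median of neutral control wells and 100% = median of positive control wells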
dFosB act = activators of mouse delta FosB homodimer; P13346; purified delta FosB, TAMRA-CDK5 oligo fluorescence polarization; percent of positive-control signal above neutral wells; AID 493131; actives 0.99% (n = 340,000); activation, % at 25 µM;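 active means mean activation above about 17%, with every replicate also reaching it, limit read from the data, passing the limit was not always enough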
SR-BI uptake up = enhances SR-BI lipid uptake from DiI-HDL; CHO ldlA[mSR-BI] cells, DiI-HDL uptake fluorescence, 3 h; 100 = double the neutral-control signal; activation, % at 12.5 µM; actives 0.096% (n = 320,000);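 active means mean replicate activation of at least 60% and every replicate at or above 60%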;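 further: 0% = median plate neutral-control signal and 100% = twice that signal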
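system = CHO ldlA[mSR-BI] cells, LDL receptor-null, SR-BI overexpressing | medium = Ham's F12 with 0.5% BSA, HEPES 25 mM, pH 7.4 | probe or stimulus = DiI-HDL 10 µg/mL | compound dosing = single-point compound dose | incubation = compound exposure 3 h, 37 °C | technique = DiI fluorescence, bottom read | read-out = cell-associated DiI fluorescence as measure of HDL uptake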
S100A4 inh HTS = inhibitors of human S100A4 binding to myosin IIA peptide. P26447. S100A4/TAMRA-MyoIIA peptide fluorescence polarization. inhibition, % at 10.7 µM. actives 0.14% (n = 360,000). AID 652163;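 active means mean inhibition of at least 70% across replicates, with every replicate also reaching that level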
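Test system: S100A4 monomer protein; Medium: HEPES pH 7.2 with CaCl2, KCl, NaCl, DTT, Triton; Probe or stimulus: TAMRA-labelled myosin IIA heavy-chain peptide probe, 5 nM; Doses: one dose per compound; Times: polarization read 5 min after assay mix addition, stable 5–60 min; Benchmarks: neutral control DMSO, positive control TFP.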
RAD54 branch = inhibitors of human RAD54 branch migration | Q92698 | RAD54 Holliday junction branch migration, FAM/BHQ fluorescence | inhibition, % at 10.4 µM | actives 0.14% (n = 360,000) | AID 602329;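 active means mean normalized replicate activity at least 40 and at least half of replicates scoring 40 or more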;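 further: 0% = median of neutral control wells and 100% = median of positive control wells; inhibitors cause a drop in the FAM fluorescence signal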
Target sequence (Q92698 whole entry, looked up): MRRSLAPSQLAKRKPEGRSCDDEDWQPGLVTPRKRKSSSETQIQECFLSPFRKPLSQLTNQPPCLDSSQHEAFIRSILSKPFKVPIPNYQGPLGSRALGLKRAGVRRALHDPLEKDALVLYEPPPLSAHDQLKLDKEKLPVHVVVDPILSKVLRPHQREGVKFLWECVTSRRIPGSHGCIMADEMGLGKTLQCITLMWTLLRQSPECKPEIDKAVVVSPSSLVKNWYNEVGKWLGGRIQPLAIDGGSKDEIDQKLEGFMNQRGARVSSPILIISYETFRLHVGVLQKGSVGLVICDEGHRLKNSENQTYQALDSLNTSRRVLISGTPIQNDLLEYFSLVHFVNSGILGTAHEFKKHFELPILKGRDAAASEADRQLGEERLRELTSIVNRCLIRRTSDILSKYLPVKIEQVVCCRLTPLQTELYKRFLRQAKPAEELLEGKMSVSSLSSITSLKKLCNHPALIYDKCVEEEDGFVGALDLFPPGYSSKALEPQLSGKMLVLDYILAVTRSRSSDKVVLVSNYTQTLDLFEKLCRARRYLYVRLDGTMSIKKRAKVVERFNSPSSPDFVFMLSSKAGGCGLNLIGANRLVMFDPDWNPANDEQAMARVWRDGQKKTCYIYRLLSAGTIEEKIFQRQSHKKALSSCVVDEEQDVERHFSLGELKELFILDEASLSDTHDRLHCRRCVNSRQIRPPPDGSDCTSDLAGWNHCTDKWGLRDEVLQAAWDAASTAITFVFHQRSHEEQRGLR
PvdQ inh = P. aeruginosa PvdQ acylase inhibition | purified PvdQ acylase, fluorescence plate reader | AID 488965 | inhibition, % at 10 µM | actives 0.063% (n = 340,000); in the data active means inhibition above about 30%, passing the limit was not always enough;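 further: 0% = vehicle neutral wells and 100% = reference inhibitor wells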
Active calls of the source: *; / = no result given.

SMILES	SR-BI DiI inh	dFosB act	SR-BI uptake up	S100A4 inh HTS	RAD54 branch	PvdQ inh
CC(=O)Nc1ccc2c(c1)Cc1ccc(Cl)cc1-2	74*	-3	-74	-1	5	8
CCOc1ccc(CNC(=O)CCCc2cn(C)c3ccccc23)cc1OC	34	-6	-34	2	1	-14
Cc1cccc2c(N=Nc3ccc(S(=O)(=O)Nc4ccc(Cl)cc4)cc3[N+](=O)[O-])c(O)[nH]c12	97*	9	-97	-6	/	11
CN(C)c1ccc(C=c2c3cc(O)ccc3n3c2cc(-c2ccccc2)[n+]3C)cc1	61	82*	-61	79*	/	5
CC=Cc1ccc2n(c1=O)C[C@H]1[C@H](CO)[C@@H](C(=O)NCc3ccccc3)N(CCC(F)(F)F)[C@@H]21 (mixture of isomers)	/	/	/	15	-1	/
C[C@@H]1CN([C@@H](C)CO)C(=O)c2cc(C3=CCCC3)cnc2O[C@H]1CN(C)Cc1ccc(F)cc1	/	/	/	-42	-16	/
Cc1cccc(OCc2nnc(SCc3nc4ccccc4c(=O)[nH]3)o2)c1	11	45*	-11	/	-8	-16
O=[N+]([O-])c1ccc(Sc2ccccc2Cl)nc1	-12	-1	12	/	-5	65*
C[C@@H]1CN([C@H](C)CO)C(=O)c2cc(-c3ccc(F)cc3)cnc2O[C@H]1CN(C)Cc1cncnc1	/	/	/	107*	-10	/
COc1ccc(-c2cn3cc(C)ccc3n2)cc1OC	-6	0	6	/	19	-19
C[C@H]1CN([C@@H](C)CO)C(=O)c2cccc(NC(=O)NC3CCCCC3)c2O[C@H]1CN(C)Cc1ccc2c(c1)OCO2	/	/	/	-4	5	/
O=[N+]([O-])c1ccc(/C=N/Nc2nc(N3CCCCC3)nc(N3CCCCC3)n2)cc1	8	1	-8	-21	/	-6
CCOC(=O)/C=C(\C)Sc1cc(=O)oc2ccccc12	0	-4	0	/	-11	49*
C[C@H](CO)N1C[C@H](C)[C@@H](CN(C)S(C)(=O)=O)Oc2ccc(NC(=O)C3CC3)cc2CC1=O	/	/	/	16	-1	/
Cc1noc(C)c1NC(=O)NCC[C@@H]1CC[C@H](NC(=O)c2ccc(F)cc2)[C@H](CO)O1	/	/	/	-5	4	/
Cc1sc2ncnc(Nc3ccc(N4CCOCC4)cc3)c2c1-c1ccccc1	76*	-17	-76	-3	/	-23
CCN(CC)c1ccc(/C=N/NC(=O)Cc2nnc(NC(=O)Nc3ccccc3)s2)cc1	91*	25*	-91	-22	/	-7
COc1cccc(CN2CCc3ccc(NC(=O)CCc4ccc(C)cc4)cc3C2)c1O	64	-1	-64	-7	-12	-9
COc1ccccc1S(=O)(=O)N[C@H]1CC[C@H](CC(=O)N2CCN(C)CC2)O[C@@H]1CO	/	/	/	128*	-3	/
O=C(Nc1cccc(S(=O)(=O)NC2=NCCCCC2)c1)c1cc(-c2ccccc2)nc2ccccc12	77*	-1	-77	0	-4	-4
CCOC(=O)c1csc(NC(=O)c2ccc(OC)c(OC)c2)n1	77*	-6	-77	-1	1	-6
CC(C)NC(=O)N(C)C[C@H]1Oc2ccc(NC(=O)Nc3cccc4ccccc34)cc2C(=O)N([C@@H](C)CO)C[C@H]1C	/	/	/	-7	8	/
Cc1ccc(C2=NS(=O)(=O)N(C)C(C(=O)NC3CCCCC3)=C2)cc1	1	4	-1	2	0	-8
Cc1nc2ccccc2n1S(=O)(=O)c1ccc(Br)cc1	-65	8	65*	/	/	-5
Cc1cc2cc(CNC(=O)Nc3ccc(Cl)c(Cl)c3)ccc2n1C	43	15	-43	80*	2	-7
Cc1occc1C(=O)N/N=C/C1=C(N2CCOCC2)C(=C\c2ccc(Cl)cc2Cl)/CC1	77*	-7	-77	-5	-2	-4
Cc1ccc(S(=O)(=O)N(C)C[C@H]2Oc3ccc(NC(=O)Nc4ccccc4)cc3C(=O)N([C@@H](C)CO)C[C@@H]2C)cc1	/	/	/	0	-9	/
CC[n+]1c(/C=C/C=C/N(C(C)=O)c2ccccc2)sc2cc(OC)ccc21	/	/	/	199*	/	/
CCCNC(=O)Nc1ccc2c(c1)OC[C@H](C)N(C(=O)C1CC1)C[C@H](C)[C@@H](OC)CN(C)C2=O	/	/	/	93*	3	/
